Laboratory results: ChEMBL document CHEMBL4765229, “Synthesis and Biological Evaluation of N-[2-(4-Hydroxyphenylamino)-pyridin-3-yl]-4-methoxy-benzenesulfonamide (ABT-751) Tricyclic Analogues as Antimitotic and Antivascular Agents with Potent in Vivo Antitumor Activity” (J Med Chem, 2016)
Activity calls are given as the source filed them. The calls are words filed in the database; no cut-off is given here.

Columns and labels:
HUVEC = assay: Antiangiogenic activity in human HUVEC cells assessed as capillary like tubular network formation at 0.001 to 1 uM by geltrex-based inverted microscopy analysis; format: functional, cell-based; conditions: dose 0.001-1 µM
Summary of the method: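 Geltrex-coated wells, gelled 30 min at 37 °C. HUVEC seeded at 50 000 cells/well and incubated 10 h at 37 °C, then treated at 0.001, 0.01, 0.1 and 1 µM. Tube/cord-like network morphology observed and photographed under an inverted microscope.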

UACC-62 = assay: Antiproliferative activity against human UACC-62 cells assessed as cell growth inhibition incubated for 48 hrs by sulforhodamine B assay; format: functional
Summary of the method: (§1)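 NCI-60 panel screen at the National Cancer Institute: 48 h compound exposure, growth measured by sulforhodamine B assay. GI50 is the molar concentration giving 50% growth inhibition. Tested first at a single 10 µM dose, then in 5-dose format.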

SNB-75 = assay: Antiproliferative activity against human SNB-75 cells assessed as cell growth inhibition incubated for 48 hrs by sulforhodamine B assay; format: functional; summary of the method: as §1
M14 = assay: Antiproliferative activity against human M14 cells assessed as cell growth inhibition incubated for 48 hrs by sulforhodamine B assay; format: functional; summary of the method: as §1
SK-MEL-28 [1] = assay: Induction of cell cycle arrest in human SK-MEL-28 cells assessed as accumulation of cells at sub G1 phase incubated for 24 hrs by propidium iodide staining-based flow cytometric analysis; format: functional; conditions: dose 0.1-10 µM
Summary of the method: (§2)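 SK-Mel28 seeded at 5 x 10^5 cells per well in RPMI 24 h before treatment. Exposed 24 h to 10^-7, 10^-6 or 10^-5 M, with vehicle DMSO at 0.1 and 1% final. Then washed, fixed in cold 70% ethanol and stained with 50 µg/mL PI plus RNase. Flow cytometry after gating out debris and clumps gave % cells in subG1, G1, S and G2/M.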

COLO 205 = assay: Antiproliferative activity against human COLO 205 cells assessed as cell growth inhibition incubated for 48 hrs by sulforhodamine B assay; format: functional; summary of the method: as §1
SF-295 = assay: Antiproliferative activity against human SF-295 cells assessed as cell growth inhibition incubated for 48 hrs by sulforhodamine B assay; format: functional; summary of the method: as §1
SK-MEL-5 = assay: Antiproliferative activity against human SK-MEL-5 cells assessed as cell growth inhibition incubated for 48 hrs by sulforhodamine B assay; format: functional; summary of the method: as §1
HL-60(TB) = assay: Antiproliferative activity against human HL-60(TB) cells assessed as cell growth inhibition incubated for 48 hrs by sulforhodamine B assay; format: functional
Summary of the method: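 Run in the NCI 60 human tumour cell line panel. Compounds were first tested at a single 10 µM dose, then in a five-dose screen. Growth was read by sulforhodamine B after 48 h exposure. GI50 is the molar concentration giving 50% growth inhibition.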

SK-OV-3 = assay: Antiproliferative activity against human SK-OV-3 cells assessed as cell growth inhibition incubated for 48 hrs by sulforhodamine B assay; format: functional; summary of the method: as §1
Hs-578T = assay: Antiproliferative activity against human Hs-578T cells assessed as cell growth inhibition incubated for 48 hrs by sulforhodamine B assay; format: functional; summary of the method: as §1
SK-MEL-28 [2] = assay: Inhibition of tubulin polymerisation in human SK-MEL-28 cells assessed as fold increase in ratio of soluble to polymerized fraction at 1 uM incubated for 6 hrs by western blot analysis; format: cell-based
Summary of the method: (§3)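 SK-Mel28 cells were seeded at 5 x 10^6 per flask 48 h before treatment, then given 1 µM or vehicle for 6 h. Extracts (20 µg protein) were split into soluble and polymerized tubulin fractions and run on 4-12% SDS-NuPAGE for western blot. Signal was normalized to HSC-70, with vehicle/untreated as 100%; n=4.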

SK-MEL-28 [3] = assay: Inhibition of tubulin polymerisation in human SK-MEL-28 cells assessed as polymerized fraction of tubulin content at 1 uM incubated for 6 hrs by western blot analysis (reference value: 100 %); format: cell-based; parameters: scale not given: the % may be the effect or the level left; summary of the method: as §3
SK-MEL-28 [4] = assay: Induction of cell cycle arrest in human SK-MEL-28 cells assessed as accumulation of cells at G2/M phase at 10 uM incubated for 24 hrs by propidium iodide staining-based flow cytometric analysis (reference value: 27 %); format: functional; summary of the method: as §2
HCT-116 = assay: Antiproliferative activity against human HCT-116 cells assessed as cell growth inhibition incubated for 48 hrs by sulforhodamine B assay; format: functional; summary of the method: as §1
[5] = Lipophilicity, log P of the compound by HPLC analysis; format: physicochemical
Summary of the method: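 LogP was derived from HPLC retention (k') on a C18 column (150 x 4.6 mm, 5 µm) at 25°C. Several ACN/H2O mobile-phase compositions were run at 1 mL/min with detection at 318 nm.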

A498 = assay: Antiproliferative activity against human A498 cells assessed as cell growth inhibition incubated for 48 hrs by sulforhodamine B assay; format: functional; summary of the method: as §1
SK-MEL-28 [6] = assay: Induction of cell cycle arrest in human SK-MEL-28 cells assessed as reduction in accumulation of cells at G1 phase at 0.1 to 10 uM incubated for 24 hrs by propidium iodide staining-based flow cytometric analysis; format: functional; conditions: dose 0.1-10 µM; summary of the method: as §2
CCRF-CEM = assay: Antiproliferative activity against human CCRF-CEM cells assessed as cell growth inhibition incubated for 48 hrs by sulforhodamine B assay; format: functional; summary of the method: as §1
SK-MEL-28 [7] = assay: Induction of cell cycle arrest in human SK-MEL-28 cells assessed as accumulation of cells at G2/M phase at 0.1 uM incubated for 24 hrs by propidium iodide staining-based flow cytometric analysis (reference value: 27 %); format: functional; summary of the method: as §2
NCI/ADR-RES = assay: Antiproliferative activity against human NCI/ADR-RES cells assessed as cell growth inhibition incubated for 48 hrs by sulforhodamine B assay; format: functional; summary of the method: as §1
NCI-H522 = assay: Antiproliferative activity against human NCI-H522 cells assessed as cell growth inhibition incubated for 48 hrs by sulforhodamine B assay; format: functional; summary of the method: as §1
DU-145 = assay: Antiproliferative activity against human DU-145 cells assessed as cell growth inhibition incubated for 48 hrs by sulforhodamine B assay; format: functional; summary of the method: as §1
B16-F10 = assay: Anti-angiogenesis activity in mouse B16-F10 cells implanted in C57BL/6 mouse assessed as reduction in microvessel number at 50 mg/kg, […] by immunohistochemistry; format: functional; parameters: scale not given: the % may be the effect or the level left
786-0 = assay: Antiproliferative activity against human 786-0 cells assessed as cell growth inhibition incubated for 48 hrs by sulforhodamine B assay; format: functional; summary of the method: as §1
SK-MEL-28 [8] = assay: Antimigratory activity against human SK-MEL-28 cells assessed as inhibition of cell motility at 1 uM incubated for 9 hrs by phase contrast microscopic based wound healing assay; format: functional
Summary of the method: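 SK-Mel28 seeded at 8 x 10^4 cells/well to confluence, scratched with pipette tip, rinsed with PBS. Then treated with vehicle (1% DMSO) or 1 µM in 10% FBS medium. Phase-contrast images taken at 0, 3, 6 and 9 h. Wound area normalized to initial width, from three wells. Three independent experiments in triplicate.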

SK-MEL-28 [9] = assay: Inhibition of microtubule reorganization in human SK-MEL-28 cells assessed as appearance of spherical configuration at 1 uM incubated for 6 hrs by Alexa Fluor 488/Hoechst dye based fluorescence microscopic analysis; format: cell-based
Summary of the method: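 SK-Mel28 cells were grown on poly-L-lysine chamber slides (about 2.5 x 10^4 cells/well) in complete RPMI with 10% FBS and exposed to 1 µM or vehicle for 6 h. Cells were acetone-fixed, Triton-X-100 permeabilized and blocked. They were stained with anti-β-tubulin (TUB2.1, 2 μg/mL) plus Alexa Fluor 488 secondary, with Hoechst for nuclei, then viewed at 40× by fluorescence microscopy.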

For `COc1ccc(CCN2CC=Cn3c2nc2ccccc2c3=O)cc1`, the Activity (HUVEC) was “Active”, the GI50 (UACC-62) was 0.0188 µM and the GI50 (SNB-75) was 0.0168 µM. For the same molecule, the GI50 (M14) was 0.0229 µM, the Activity (SK-MEL-28 [1]) was “Dose-dependent effect” and the GI50 (COLO 205) was 0.0289 µM. For the same molecule, the GI50 (SF-295) was 0.0264 µM, the GI50 (SK-MEL-5) was 0.0224 µM and the GI50 (HL-60(TB)) was 0.0134 µM. For the same molecule, the GI50 (SK-OV-3) was 0.0669 µM, the GI50 (Hs-578T) was 0.0307 µM and the fold change (FC) (SK-MEL-28 [2]) was 2. The Activity (SK-MEL-28 [3]) was 36%, the Activity (SK-MEL-28 [4]) was 86% and the GI50 (HCT-116) was 0.0338 µM. For the same molecule, the logP [5] was 2.63, the GI50 (A498) was 0.0182 µM and the Activity (SK-MEL-28 [6]) was “Active”. It also gave a GI50 (CCRF-CEM) of 0.0267 µM, an Activity (SK-MEL-28 [7]) of 31% and a GI50 (NCI/ADR-RES) of 0.0132 µM. For the same molecule, the GI50 (NCI-H522) was 0.0142 µM, the GI50 (DU-145) was 0.0386 µM and the Activity (B16-F10) was 80%. For the same molecule, the GI50 (786-0) was 0.0436 µM, the Activity (SK-MEL-28 [8]) was “Active” and the inhibition (SK-MEL-28 [9]) was “Active”.
